According to PubChem BioAssay AID588478 (ICCB-Longwood Screening Facility, Harvard Medical School, 2011):
Screen size: about 330,000 compounds; about 1,100 (0.33%) were called active. This is one part of a sample in which actives are shown more often than they occur. Unmarked numbers belong to inactive results.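 Rule for the calls: active = mean inhibition over replicate wells above about 20% (limit read from the data); inactive = the rest.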

The molecules below were run against Ubiquitin carboxyl-terminal hydrolase isozyme L5 (Homo sapiens) (UniProt Q9Y5K5) (assay: proteasome-bound UCH37 DUB activity blockers – biochemical, Ub-AMC cleavage, fluorescence, primary screen (AID 588478;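 note: 0% = compound-free wells with enzyme and 100% = wells lacking proteasome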)). Conditions: purified proteasome/UCH37, Ub-AMC cleavage fluorescence; hits give high values; concentration not given here.
Chain of Ubiquitin carboxyl-terminal hydrolase isozyme L5 (Homo sapiens) (Q9Y5K5 whole entry, looked up): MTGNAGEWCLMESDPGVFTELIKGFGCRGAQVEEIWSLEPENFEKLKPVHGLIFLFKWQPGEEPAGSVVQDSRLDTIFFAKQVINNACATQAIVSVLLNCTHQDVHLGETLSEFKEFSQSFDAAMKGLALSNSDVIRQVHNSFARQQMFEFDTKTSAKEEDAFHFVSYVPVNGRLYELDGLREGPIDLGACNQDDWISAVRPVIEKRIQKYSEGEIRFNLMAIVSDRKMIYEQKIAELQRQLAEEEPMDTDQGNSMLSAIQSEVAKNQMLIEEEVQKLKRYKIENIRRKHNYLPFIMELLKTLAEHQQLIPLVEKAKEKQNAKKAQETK
Outline: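 Material: human UCH37 enzyme supplied as purified proteasome complex. Measure: % inhibition of Ub-AMC cleavage fluorescence. Medium: pH 7.4 Tris-HCl (50 mM) with ovalbumin, ATP-MgCl2, DTT. Times: 30 min preincubation with enzyme, 25 min cleavage at room temperature. Detection: AMC fluorescence intensity at 355/460 nm.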
`COc1ccc(S(=O)(=O)/N=C2\C=C(NS(=O)(=O)c3ccccc3)C(=O)c3ccccc32)cc1` was tested, and the inhibition was 39.6% (active).
Work on `CCS(=O)(=O)N1CCCC(C(=O)NCc2ccc(C)cc2)C1` (stereo not drawn) yielded an inhibition of 9.8%.
`Cc1nnc(NN=Cc2ccccn2)[nH]c1=O` was tested, and the inhibition was 1.91%.
`O=C(CN1CCN(C(=O)c2ccco2)CC1)Nc1ccc2c(c1)OCO2` was tested, and the inhibition was 1.43%.
In the case of `COc1nc(Oc2ccc(=O)n(C)n2)nc(N(C)C)n1`, the inhibition is reported as 29.8% (active).
Work on `CC(Oc1ccc(Cl)cc1)C(=O)NN=Cc1ccsc1` (stereo not drawn) yielded an inhibition of 0.279%.
Molecule `Cc1ccc(-c2csc(N3CCN(c4cc5c(cc4Cl)nc(-c4ccncc4)n5CCOCCO)CC3)n2)cc1` has an inhibition of -1.15%.
For `O=C(NC(Cc1c[nH]c2ccccc12)C(=O)NN=Cc1ccc(Br)cc1)c1cccs1` (stereo not drawn), the inhibition was 0.851%.
In the case of `O=C1c2ccccc2NC(c2ccco2)N1N=Cc1ccco1` (stereo not drawn), the inhibition is reported as -3.31%.
With `O=C1C=C(NS(=O)(=O)c2ccccc2)C(=O)c2ccccc21` the inhibition was 16.2%.
In the case of `C(=Nn1cnnc1)c1ccc(OCc2cccc3ccccc23)cc1`, the inhibition is reported as 2.25%.
For `CCOC(=O)c1cccc(NC(=O)c2ccc(F)cc2F)c1`, the inhibition was 24.8% (active).
With `CC1(OC(=O)CCc2ccccc2)C(=O)C=C2C=C(c3ccc(C#N)cc3)N(CCc3ccccn3)C=C2C1=O` (stereo not drawn) the inhibition was 0.0366%.
Work on `CC(=O)Oc1ccc2c(c1)C(=O)c1ccccc1C2=O` yielded an inhibition of 6.5%.
In the case of `CNC(=O)C(C#N)=c1sc(=CC(=O)OC)c(=O)n1-c1ccccc1`, the inhibition is reported as 3.97%.
`CN(CC(=O)Nc1ccc(F)cc1)C(=O)c1ccc(-c2ccc(Cl)cc2)o1` gave an inhibition of -0.892%.
Work on `COC(=O)c1ccc(C=NNC(=O)CNc2cccc(C)c2)cc1` yielded an inhibition of 1.65%.
In the case of `CCOC(=O)c1c(C)[nH]c2c1-c1ccccc1C(=O)C2=O`, the inhibition is reported as 72.6% (active).
`Cc1cnc(NC(=O)c2ccccn2)s1` was tested, and the inhibition was 2.76%.
With `O=c1[nH]n2c(=O)c3c([nH]c2c1N=Nc1ccccc1)CCC3` the inhibition was 22.1% (active).
For `C=CCc1c(C)nc(-c2ccccc2)nc1NN=C(C)c1ccc(N)cc1`, the inhibition was 5.32%.
`CC(=NNC(=O)Cc1c(Cl)cccc1Cl)c1cccnc1` was tested, and the inhibition was 4.49%.
In the case of `O=C(CC1OC(=O)c2ccccc21)NC1CCCCC1` (stereo not drawn), the inhibition is reported as 26% (active).
Work on `CC(C)(C)n1c(=O)[nH]c2c(c1=O)CCC2` yielded an inhibition of -4.38%.
For `CCS(=O)(=O)N1CCCC(C(=O)NCCCN(C)Cc2ccccc2)C1` (stereo not drawn), the inhibition was 29% (active).
In the case of `CON=C(C(=O)N[C@@H]1C(=O)N2C(C(=O)O)=C(COC(N)=O)CS[C@H]12)c1ccco1`, the inhibition is reported as -2.85%.
`CCOc1ccc(C=NNC(=O)CN2CCCCC2)cc1OCC` showed an inhibition of 4.23%.
Work on `CCN1C[C@@H]2[C@@H]3C(=O)N(C)C(=O)[C@@H]3[C@](C)(C1=O)N2C(=O)c1ccccc1` yielded an inhibition of 1.29%.
